Published values from different studies.
Nectin-4: Nectin-4 (Homo sapiens, UniProt Q96NY8)
SIGMAR1: Sigma non-opioid intracellular receptor 1 (SIGMAR1, Homo sapiens, UniProt Q99720)
PFF0160c: Dihydroorotate dehydrogenase (quinone), mitochondrial (PFF0160c, Plasmodium falciparum, UniProt Q08210)
PFF0160c E182D: Dihydroorotate dehydrogenase (quinone), mitochondrial (PFF0160c, Plasmodium falciparum, UniProt Q08210, E182D)

Compound	target	effect on	mode	method	endpoint	result
CCCC[C@@H]1NC(=O)[C@H](Cc2ccc(O)cc2)NC(=O)[C@@H]2CCCN2C(=O)[C@H](CC(=O)O)NC(=O)[C@H](C)NC(=O)[C@H](Cc2ccccc2)NC(=O)[C@@H]2CSCCC(=O)N3CN(CN(C3)C(=O)CCSC[C@H](NC(C)=O)C(=O)N[C@@H](CC(C)(C)C)C(=O)N3CCC[C@H]3C(=O)N[C@@H](CCC(=O)O)C(=O)N[C@H](CCCCNC(=O)CCc3cn(CCOCCOCCOCCN(CCOCCOCCOCCC(=O)N[C@H]4CSCCC(=O)N5CN6CN(C5)C(=O)CCSC[C@H](NC(=O)[C@@H](CC(=O)O)NC(=O)[C@H](Cc5cccc7ccccc57)NC(=O)[C@@H]5CCCN5C4=O)C(=O)N[C@@H](CCSC)C(=O)N[C@@H](CCCCNC(=N)N)C(=O)N[C@@H](CC(=O)O)C(=O)N[C@@H](Cc4c[nH]c5ccccc45)C(=O)N[C@@H](CO)C(=O)N[C@@H]([C@@H](C)O)C(=O)N4CCC[C@H]4C(=O)N4C[C@H](O)C[C@H]4C(=O)N[C@@H](Cc4c[nH]c5ccccc45)C(=O)N[C@H](C(N)=O)CSCCC6=O)CCOCCOCCOCCn4cc(CCC(=O)NCCCC[C@H]5NC(=O)[C@H](CCC(=O)O)NC(=O)[C@@H]6CCCN6C(=O)[C@H](CC(C)(C)C)NC(=O)[C@@H](NC(C)=O)CSCCC(=O)N6CN7CN(C6)C(=O)CCSC[C@H](NC(=O)[C@H](Cc6ccc(O)cc6)NC(=O)[C@@H]6CCCN6C5=O)C(=O)N[C@@H](Cc5ccccc5)C(=O)N[C@@H](C)C(=O)N[C@@H](CC(=O)O)C(=O)N5CCC[C@H]5C(=O)N[C@@H](Cc5ccc(O)cc5)C(=O)N[C@@H](CCCC)C(=O)NCCSCCC7=O)nn4)nn3)C(=O)N3CCC[C@H]3C(=O)N[C@@H](Cc3ccc(O)cc3)C(=O)N2)C(=O)CCSCCNC1=O	Nectin-4	binding		SPR	Kd	2.8 nM
CN1CCN(C2=Nc3ccccc3Oc3ccc(Cl)cc32)CC1	SIGMAR1	ligand displacement		radioligand	Ki	> 10000 nM
CCCC[C@@H]1NC(=O)[C@H](Cc2ccc(O)cc2)NC(=O)[C@@H]2CCCN2C(=O)[C@H](CC(=O)O)NC(=O)[C@H](C)NC(=O)[C@H](Cc2ccccc2)NC(=O)[C@@H]2CSCCC(=O)N3CN(CN(C3)C(=O)CCSC[C@H](NC(C)=O)C(=O)N[C@@H](CC(C)(C)C)C(=O)N[C@@H](CCC(=O)O)C(=O)N[C@@H](CCC(=O)O)C(=O)N[C@H](CCCCNC(=O)CCc3cn(CCOCCOCCOCCN(CCOCCOCCOCCC(=O)N[C@H]4CSCCC(=O)N5CN6CN(C5)C(=O)CCSC[C@H](NC(=O)[C@@H](CC(=O)O)NC(=O)[C@H](Cc5cccc7ccccc57)NC(=O)[C@@H]5CCCN5C4=O)C(=O)N[C@@H](CCSC)C(=O)N[C@@H](CCCCNC(=N)N)C(=O)N[C@@H](CC(=O)O)C(=O)N[C@@H](Cc4c[nH]c5ccccc45)C(=O)N[C@@H](CO)C(=O)N[C@@H]([C@@H](C)O)C(=O)N4CCC[C@H]4C(=O)N4C[C@H](O)C[C@H]4C(=O)N[C@@H](Cc4c[nH]c5ccccc45)C(=O)N[C@H](C(N)=O)CSCCC6=O)CCOCCOCCOCCn4cc(CCC(=O)NCCCC[C@H]5NC(=O)[C@H](CCC(=O)O)NC(=O)[C@H](CCC(=O)O)NC(=O)[C@H](CC(C)(C)C)NC(=O)[C@@H](NC(C)=O)CSCCC(=O)N6CN7CN(C6)C(=O)CCSC[C@H](NC(=O)[C@H](Cc6ccc(O)cc6)NC(=O)[C@@H]6CCCN6C5=O)C(=O)N[C@@H](Cc5ccccc5)C(=O)N[C@@H](C)C(=O)N[C@@H](CC(=O)O)C(=O)N5CCC[C@H]5C(=O)N[C@@H](Cc5ccc(O)cc5)C(=O)N[C@@H](CCCC)C(=O)N[C@H](C(N)=O)CSCCC7=O)nn4)nn3)C(=O)N3CCC[C@H]3C(=O)N[C@@H](Cc3ccc(O)cc3)C(=O)N2)C(=O)CCSC[C@@H](C(N)=O)NC1=O	Nectin-4	binding		SPR	Kd	5 nM
O=C1C(c2ccccc2)=C(Nc2ccc([N+](=O)[O-])cc2)c2ccccc21	PFF0160c	enzyme activity	inhibitor	absorbance	IC50	2150 nM
CCCC[C@@H]1NC(=O)[C@H](Cc2ccc(O)cc2)NC(=O)[C@@H]2CCCN2C(=O)[C@H](CC(=O)O)NC(=O)[C@H](C)NC(=O)[C@H](Cc2ccccc2)NC(=O)[C@@H]2CSCCC(=O)N3CN(CN(C3)C(=O)CCSC[C@H](NC(C)=O)C(=O)N[C@@H](CC(C)(C)C)C(=O)N3CCC[C@H]3C(=O)N[C@@H](CCC(=O)O)C(=O)N[C@H](CCCCNC(=O)CCc3cn(CCOCCOCCOCCOCCOCCC(=O)N[C@H]4CSCCC(=O)N5CN6CN(C5)C(=O)CCSC[C@H](NC(=O)[C@@H](CC(=O)O)NC(=O)[C@H](Cc5cccc7ccccc57)NC(=O)[C@@H]5CCCN5C4=O)C(=O)N[C@@H](CCSC)C(=O)N[C@@H](CCCCNC(=N)N)C(=O)N[C@@H](CC(=O)O)C(=O)N[C@@H](Cc4c[nH]c5ccccc45)C(=O)N[C@@H](CO)C(=O)N[C@@H]([C@@H](C)O)C(=O)N4CCC[C@H]4C(=O)N4C[C@H](O)C[C@H]4C(=O)N[C@@H](Cc4c[nH]c5ccccc45)C(=O)N[C@H](C(N)=O)CSCCC6=O)nn3)C(=O)N3CCC[C@H]3C(=O)N[C@@H](Cc3ccc(O)cc3)C(=O)N2)C(=O)CCSCCNC1=O	Nectin-4	binding		SPR	Kd	1.6 nM
COc1cc(Nc2ccnc3cc(-c4ccncc4)ccc23)cc(OC)c1OC	PFF0160c E182D	enzyme activity	inhibitor	absorbance	IC50	1510 nM
N[C@@H](C[C@]1(C(=O)O)C[C@H]2OC[C@@H](O)[C@@H](O)[C@H]2O1)C(=O)O	Glutamate receptor ionotropic, kainate 2 (Grik2, Rattus norvegicus, UniProt P42260, A518T)	ligand displacement		radioligand	Ki	61 nM
CN(C)CC[C@@H](c1ccc(Cl)cc1)c1ccccn1	SIGMAR1	ligand displacement		radioligand	Ki	1990 nM
COc1nc(NCC(C)C)nc(Oc2ccc(=O)n(Cc3ccccc3)n2)n1	PFF0160c E182D	enzyme activity	inhibitor	absorbance	IC50	4640 nM
Cc1c2ccncc2c(C)c2c1[nH]c1ccccc12	SIGMAR1	ligand displacement		radioligand	Ki	> 10000 nM
O=C(CNCC1CCCCC1)Nc1cc(C(F)(F)F)ccc1Cl	PFF0160c E182D	enzyme activity	inhibitor	absorbance	IC50	8390 nM
CCCC[C@@H]1NC(=O)[C@H](Cc2ccc(O)cc2)NC(=O)[C@@H]2CCCN2C(=O)[C@H](CC(=O)O)NC(=O)[C@H](C)NC(=O)[C@H](Cc2ccccc2)NC(=O)[C@@H]2CSCCC(=O)N3CN(CN(C3)C(=O)CCSC[C@@H](C(=O)N[C@@H](C)C(N)=O)NC1=O)C(=O)CCSC[C@H](NC(=O)[C@H](C)NC(C)=O)C(=O)N[C@@H]([C@@H](C)CC)C(=O)N[C@@H](CCC(=O)O)C(=O)N[C@@H](CCC(=O)O)C(=O)N[C@H](CCCCNC(=O)CCc1cn(CCOCCOCCOCCOCCOCCC(=O)N[C@H]3CSCCC(=O)N4CN5CN(C4)C(=O)CCSC[C@H](NC(=O)[C@@H](CC(=O)O)NC(=O)[C@H](Cc4cccc6ccccc46)NC(=O)[C@@H]4CCCN4C3=O)C(=O)N[C@@H](CCSC)C(=O)N[C@@H](CCCCNC(=N)N)C(=O)N[C@@H](CC(=O)O)C(=O)N[C@@H](Cc3c[nH]c4ccccc34)C(=O)N[C@@H](CO)C(=O)N[C@@H]([C@@H](C)O)C(=O)N3CCC[C@H]3C(=O)N3C[C@H](O)C[C@H]3C(=O)N[C@@H](Cc3c[nH]c4ccccc34)C(=O)N[C@H](C(N)=O)CSCCC5=O)nn1)C(=O)N[C@@H](CCC(N)=O)C(=O)N[C@@H](Cc1ccc(O)cc1)C(=O)N2	Nectin-4	binding		SPR	Kd	2.2 nM
COC(=O)C1(c2ccc(C)cc2)CC1CN1CCC(O)(c2ccccc2)CC1 (stereo not drawn)	SIGMAR1	ligand displacement		radioligand	Ki	18.7 nM
CC(CNCc1cn(Cc2cc(Br)cc(Br)c2)c2ccccc12)CNc1cc(=O)c2ccccc2[nH]1 (stereo not drawn)	PFF0160c	enzyme activity	inhibitor	absorbance	IC50	2720 nM
N[C@@H](CC(=O)O)C(=O)O	tar (Salmonella enterica, UniProt P02941, E302Q/E491Q)	binding			Kd	1000 nM
